Rows were chosen to be rich in hits. Some 2.9% of all compounds tested hit in one or more screens of this group.
CHO-K1 Ca antag = M1 antagonist counterscreen hit in parental CHO-K1 cells | ATP-induced calcium, Fluo-8 fluorescence | inhibition, % at 3 µM | actives 0.6% (n = 360,000) | AID 602250;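 active means inhibition above a per-plate cutoff, the plate's mean sample inhibition plus 3 SD, cut at about 24% in these data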;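 further: 0% = DMSO plus EC80 ATP and 100% = DMSO alone without ATP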
M1 ag parental = counter-screen for M1 agonists: effect in parental CHO-K1 cells. Fluo-8 calcium fluorescence; scaled to maximal ATP response, vehicle zero. activation, % at 3 µM. actives 0.48% (n = 360,000). AID 602248; in the data active means activation above about 15%;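 further: untransfected CHO-K1 host cells lacking M1 receptor as counterscreen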
OX1R antag-1 = OX1R (human) antagonism. actives 1.8% (n = 330,000). OX1R-expressing cells, FRET antagonist read-out. inhibition, % at 6.6 µM; in the data active means inhibition mostly above about 38%, no sharp cut-off; inactive means mostly below about 40%;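 further: 0% = agonist challenge alone and 100% = reference antagonist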
Target sequence (O43613 whole entry, looked up): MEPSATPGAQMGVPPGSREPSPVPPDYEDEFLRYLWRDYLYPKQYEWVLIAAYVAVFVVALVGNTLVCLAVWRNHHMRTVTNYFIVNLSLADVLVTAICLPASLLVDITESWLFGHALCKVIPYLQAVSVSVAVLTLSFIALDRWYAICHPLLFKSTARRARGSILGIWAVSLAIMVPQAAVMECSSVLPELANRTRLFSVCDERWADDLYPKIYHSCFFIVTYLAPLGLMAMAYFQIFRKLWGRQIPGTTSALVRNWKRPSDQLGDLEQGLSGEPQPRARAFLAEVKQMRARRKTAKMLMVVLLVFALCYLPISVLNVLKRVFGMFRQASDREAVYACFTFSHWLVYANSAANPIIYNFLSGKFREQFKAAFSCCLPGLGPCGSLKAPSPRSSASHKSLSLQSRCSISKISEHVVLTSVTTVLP
CHO-K1 Ca PAM = nonselective activator or artifact in parental CHO-K1 calcium assay | ATP EC20, Fluo-8 calcium fluorescence; 0% at ATP EC20, 100% at ATP max | activation, % at 3 µM | actives 0.02% (n = 360,000) | AID 602247;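 active means activation above the run cutoff, the mean activation of all test compounds plus 3 SD, cut at about 40% in these data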;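 further: peak over basal fluorescence ratio in a 140 s read after ATP addition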
CHO parental Ca = counter-screen: ATP calcium response change in parental CHO cells | parental CHO-K1, ATP-induced calcium, Fluo-8 fluorescence | inhibition, % at 5.6 µM | actives 0.63% (n = 330,000) | AID 463079;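 active means inhibition above that plate's mean sample inhibition plus 3 SD, cut at about 26% in these data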;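 further: 0% = ATP-challenged DMSO wells and 100% = DMSO wells without ATP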
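Test system: untransfected parental CHO cell line. Compound: one dose, 5.6 µM nominal. Detection: intracellular calcium via Fluo-8 no-wash fluorescent dye. Measure: % inhibition. Benchmarks: ATP-challenged DMSO wells low, unchallenged DMSO wells high.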
OX1R antag-2 = antagonists of human orexin 1 receptor. inhibition, % at 5 µM. CHO/OX1R cells, Fluo-8 calcium fluorescence, orexin A. actives 0.43% (n = 330,000). AID 434989. O43613;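 active means inhibition above its plate's threshold, mean inhibition of all tested compounds on the plate plus 3 SD, cut at about 37% in these data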;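 further: 0% = orexin A challenge wells and 100% = SB-334867-A antagonist wells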
Numbers without * were called inactive; . = no result given.

SMILES	CHO-K1 Ca antag	M1 ag parental	OX1R antag-1	CHO-K1 Ca PAM	CHO parental Ca	OX1R antag-2
COc1ccccc1OCCSc1nnnn1-c1ccc(C)cc1	-3	2	16	10	40*	-41
COc1ccc([C@@H]2CC=C(C(=O)O)[C@H](c3ccc(C)cc3)N2S(=O)(=O)c2ccccc2C)cc1	-2	0	50*	7	-11	2
Cc1cc(C(=O)NNC(=O)c2ccccc2[N+](=O)[O-])c(C)o1	16	2	3	0	5	-4
COCCNC(=O)C1CCCN(S(=O)(=O)c2cccc3nsnc23)C1 (centres undefined)	-7	1	48*	-2	-11	-3
O=C(CSc1n[nH]c(=O)[nH]c1=O)NC1CC1	-12	0	6	9	-1	-1
O=C(CCl)NCCN1C(=O)S/C(=C\c2cccnc2)C1=O	-5	0	49	-4	6	-6
CS(=O)(=O)c1sc(C#N)c2c1C(=O)CC(c1ccccc1)C2 (centres undefined)	15	2	46*	-20	53*	92*
Cc1cc(SCC(=O)N/N=C/c2ccc(O)cc2O)nc2ccccc12	8	9	50*	-10	12	-4
CCN(CC)S(=O)(=O)c1ccc(Cl)c(NC(=O)CSc2cccc[n+]2[O-])c1	-17	1	7	21	-12	-10
CC1(C)CC(=O)C=C(c2ccc(COC(=O)C3CC3)cc2)C1=O	11	1	.	-3	.	.
Cc1ccc(C(=O)Nc2nccs2)cc1	-11	2	25	4	-13	-11
CCN(CC(=O)Nc1c(F)cccc1F)C(=O)C(C)SCc1nc2sc(C)c(C)c2c(=O)[nH]1 (centres undefined)	5	1	67*	12	-14	-15
Nc1nc(SCC(=O)Nc2c(Br)cc([N+](=O)[O-])cc2Br)n[nH]1	29*	0	58	-1	2	-14
CCOC(=O)[C@]12CCC=C1N(Cc1ccccc1)C(=O)[C@H](CC(=O)NCCC(C)C)C2	-10	0	.	-4	.	.
CCOC(=O)CN1C(=O)S/C(=C/C=C/c2ccc(N(C)C)cc2)C1=O	-1	5	18	15	32*	55*
CCc1nc2c(OCC3COc4ccccc4O3)cccn2c1N(C)C(=O)c1cccs1 (centres undefined)	31*	0	.	-12	.	.
O=C(NC(Nc1nc2ccc([N+](=O)[O-])cc2s1)(C(F)(F)F)C(F)(F)F)c1ccccc1Cl	28*	13	90*	4	33*	25
CC1=C(C(=O)N(C)C)CC(CC(=O)NCc2cccs2)C(=O)N1CCCN1CCCC1=O (centres undefined)	14	1	.	5	.	.
COc1ccc(N(CC(=O)NCCSc2ccccc2)S(=O)(=O)c2ccccc2)c(OC)c1	-11	4	27	-1	-23	1
Cc1nc2ccc([N+](=O)[O-])cc2s1	-7	0	32	26	-6	-16
CCCC(=O)c1ccc(N2CCN(C(=O)c3cccs3)CC2)c(F)c1	11	15*	3	-11	-14	-24
COc1ccc(C(=O)N/N=C/c2cccc3cccnc23)cc1	-3	1	47	12	-13	-8
O=C([C@H]1O[C@@H](n2ccc(=O)[nH]c2=O)[C@H](O)[C@@H]1O)N1CCSC1	0	0	.	-3	.	.
CN(C(=O)c1nn(C)c2c1CS(=O)(=O)c1ccccc1-2)c1cccc(Cl)c1	-15	2	8	27	-7	-14
COc1ccc(NS(=O)(=O)c2ccc(C(=O)N3CCCCCC3)cc2)cc1	-4	18*	9	-10	18	13
SMILES	CHO-K1 Ca antag	M1 ag parental	OX1R antag-1	CHO-K1 Ca PAM	CHO parental Ca	OX1R antag-2
O=C(CCCCCN1C(=O)[C@@H]2Cc3ccccc3CN2C1=O)NCCc1ccccc1	-6	6	11	-2	-39	-60
c1ccc(CNc2c(-c3cccc(SC4CCCCC4)c3)nc3ccccn23)cc1	-1	2	35	-4	82*	73*
CC1(C(=O)NS(=O)(=O)c2ccc(F)cc2F)CCN1C(=O)Cc1ccc(Cl)cc1Cl (centres undefined)	27*	0	.	-9	.	.
Nn1cnnc1N/N=C/c1ccc(F)cc1	-11	1	65*	19	-2	-3
CN1/C(=C\C(=O)c2ccco2)C(C)(C)c2ccccc21	39*	14	33	1	71*	21
O=C(OCc1ccccc1)N1CCC2CC1c1cc(N3CCN(S(=O)(=O)c4cccc5ccccc45)CC3)ccc12 (centres undefined)	11	0	.	2	.	.
